Laboratory results reported in article PMC3969268 (Journal of medicinal chemistry, 2012).

Tests used:
[1] = target: T1, EcFtsZ (Escherichia coli, UniProt P0A9A6); settings: previously reported; cited from earlier work
[2] = target: EfFtsZ (Enterococcus faecalis, UniProt O08439); test: FtsZ polymerization light-scattering; format: biochemical, E. faecalis
[3] = system: S. aureus ATCC 49951 (MSSA); test: MIC broth microdilution, S. aureus ATCC 49951; format: cell-based; settings: Staphylococcus aureus, ATCC49951|MSSA, 24 h
[4] = system: S. aureus 8325-4; test: Minimum bactericidal concentration; format: cell-based
[5] = system: S. aureus 8325-4 (MSSA); test: MIC broth microdilution, S. aureus 8325-4; format: cell-based; settings: 24 h
[6] = target: T1, EcFtsZ; test: FtsZ polymerization light-scattering; format: biochemical, E. coli
[7] = system: S. aureus; test: Emergence of resistance, large inoculum approach; format: cell-based; settings: ~3 × 10^9 CFU/mL S. aureus on TSA plates with agent at 4- to 32-fold MIC; 24 h
[8] = system: S. aureus; settings: known from literature; cited from earlier work
[9] = target: T2, SaFtsZ (Staphylococcus aureus, UniProt P0A031); test: FtsZ polymerization light-scattering; format: biochemical, S. aureus; settings: for extent of stimulation of FtsZ polymerization (A340): 40 μg/mL compound or comparator drug
T2 sequence (P0A031 1-390): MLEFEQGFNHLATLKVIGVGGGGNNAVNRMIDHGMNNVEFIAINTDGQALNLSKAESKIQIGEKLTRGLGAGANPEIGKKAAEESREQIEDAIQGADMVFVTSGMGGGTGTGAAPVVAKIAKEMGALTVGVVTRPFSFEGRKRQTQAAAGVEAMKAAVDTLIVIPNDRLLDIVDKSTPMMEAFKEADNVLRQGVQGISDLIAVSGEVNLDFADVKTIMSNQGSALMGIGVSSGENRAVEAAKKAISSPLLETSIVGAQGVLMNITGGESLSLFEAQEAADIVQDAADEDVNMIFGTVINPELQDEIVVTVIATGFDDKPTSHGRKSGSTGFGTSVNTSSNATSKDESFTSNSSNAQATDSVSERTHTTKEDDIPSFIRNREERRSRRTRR

[10] = target: MAP-rich porcine β-tubulin (70% β-tubulin, 30% MAPs) (Sus scrofa, UniProt P02554); test: Tubulin polymerization light-scattering; format: biochemical; settings: 2 mg/mL porcine β-tubulin, 1 mM GTP, 37 °C
Chain of MAP-rich porcine β-tubulin (70% β-tubulin, 30% MAPs) (P02554 whole entry): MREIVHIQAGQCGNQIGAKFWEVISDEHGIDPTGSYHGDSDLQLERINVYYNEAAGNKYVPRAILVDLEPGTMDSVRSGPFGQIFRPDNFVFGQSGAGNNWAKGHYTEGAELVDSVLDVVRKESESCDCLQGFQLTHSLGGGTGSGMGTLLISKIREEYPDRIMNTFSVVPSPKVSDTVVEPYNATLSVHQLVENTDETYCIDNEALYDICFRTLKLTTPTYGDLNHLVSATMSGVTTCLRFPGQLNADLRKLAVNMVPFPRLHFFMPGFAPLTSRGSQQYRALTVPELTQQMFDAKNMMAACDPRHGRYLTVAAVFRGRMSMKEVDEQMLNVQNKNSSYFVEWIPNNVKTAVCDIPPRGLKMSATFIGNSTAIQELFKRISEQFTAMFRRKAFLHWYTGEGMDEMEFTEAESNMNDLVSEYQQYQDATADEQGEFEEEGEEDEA
Chain of MAP-rich porcine β-tubulin (70% β-tubulin, 30% MAPs) (P02550 whole entry partner): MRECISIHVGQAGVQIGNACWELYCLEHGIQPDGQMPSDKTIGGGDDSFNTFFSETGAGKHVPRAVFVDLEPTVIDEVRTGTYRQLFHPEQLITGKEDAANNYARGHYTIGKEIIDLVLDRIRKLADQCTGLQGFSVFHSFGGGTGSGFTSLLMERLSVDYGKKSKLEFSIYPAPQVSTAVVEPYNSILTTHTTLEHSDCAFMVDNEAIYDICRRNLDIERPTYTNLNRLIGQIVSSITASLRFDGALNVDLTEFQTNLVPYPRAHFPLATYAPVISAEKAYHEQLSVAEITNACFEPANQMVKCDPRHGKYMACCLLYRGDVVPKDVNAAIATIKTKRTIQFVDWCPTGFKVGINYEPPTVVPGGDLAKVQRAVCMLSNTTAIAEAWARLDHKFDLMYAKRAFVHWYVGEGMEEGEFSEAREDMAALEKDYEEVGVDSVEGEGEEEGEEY

[11] = target: E. faecalis FtsZ (EfFtsZ) (Enterococcus faecalis, UniProt O08439); test: Fluorescence anisotropy determination of compound-FtsZ binding affinity, EfFtsZ; settings: for binding to FtsZ (qualitative; Kd not quantifiable): EfFtsZ
[12] = target: S. aureus FtsZ (SaFtsZ), wild-type (Staphylococcus aureus, UniProt P0A031); format: binding
[13] = target: E. coli FtsZ (EcFtsZ) (Escherichia coli, UniProt P0A9A6); test: Fluorescence anisotropy determination of compound-FtsZ binding affinity, EcFtsZ
Chain of E. coli FtsZ (EcFtsZ) (P0A9A6 whole entry): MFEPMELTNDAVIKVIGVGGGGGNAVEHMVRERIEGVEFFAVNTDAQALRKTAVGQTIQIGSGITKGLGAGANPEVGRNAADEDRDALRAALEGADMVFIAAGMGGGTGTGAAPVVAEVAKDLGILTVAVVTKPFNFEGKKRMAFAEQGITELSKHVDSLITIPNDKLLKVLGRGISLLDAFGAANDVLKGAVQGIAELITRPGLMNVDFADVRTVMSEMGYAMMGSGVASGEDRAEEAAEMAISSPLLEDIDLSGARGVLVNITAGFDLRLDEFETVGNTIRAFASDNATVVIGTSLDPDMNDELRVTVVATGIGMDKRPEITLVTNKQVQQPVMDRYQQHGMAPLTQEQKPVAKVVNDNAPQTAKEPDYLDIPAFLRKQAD

[14] = system: E. coli N43 (acrA1)
[15] = system: E. faecalis ATCC 51575 (VRE); test: MIC broth microdilution, E. faecalis ATCC 51575; format: cell-based; settings: CAMH broth, 24 h, 37 °C
[16] = system: S. aureus ATCC 33591 (MRSA); test: MIC broth microdilution, S. aureus ATCC 33591; format: cell-based; settings: CAMH broth + 2% NaCl, 24 h, 37 °C
[17] = system: S. aureus Mu3 (MRSA); test: MIC broth microdilution, S. aureus Mu3; format: cell-based; settings: S. aureus Mu3 (MRSA, hetero-GISA); CAMH broth + 2% NaCl, 24 h, 37 °C
[18] = system: E. faecalis ATCC 19433 (VSE); test: MIC broth microdilution, E. faecalis ATCC 19433; format: cell-based; settings: CAMH broth, 24 h, 37 °C
[19] = target: G196A mutant SaFtsZ (Staphylococcus aureus, UniProt P0A031, G196A); test: FtsZ polymerization light-scattering; format: biochemical, S. aureus; settings: G196A mutant (not shown)
[20] = target: T3, E185A mutant SaFtsZ (Staphylococcus aureus, UniProt P0A031, E185A); test: Fluorescence anisotropy binding affinity, E185A mutant SaFtsZ; parameters: species or system S. aureus; settings: ratio of Kd values
[21] = system: S. aureus 8325-4 (MSSA); format: cell-based; settings: after 12 incubation cycles
[22] = target: EfFtsZ-bound BoGTPγS (GTP binding pocket) (Enterococcus faecalis, UniProt O08439); test: BoGTPγS fluorescence anisotropy competition assay, EfFtsZ; parameters: species or system E. faecalis; settings: 1 μM BoGTPγS, 5 μM FtsZ, competitor 0 to 40 μM
[23] = target: T4, I228R mutant SaFtsZ (Staphylococcus aureus, UniProt P0A031, I228R); test: Fluorescence anisotropy binding affinity, I228R mutant SaFtsZ; parameters: species or system S. aureus; settings: ratio of Kd values
[24] = target: T1, EcFtsZ; test: Transmission electron microscopy of compound-induced FtsZ polymers, EcFtsZ; format: biochemical, E. coli; settings: 20 μg/mL
[25] = system: S. aureus 8325-4 (MSSA); test: Time-kill assay; format: cell-based; settings: for reduction of bacterial number (CFUs): 8 × MIC (8 μg/mL)
Outline: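 Exponential-phase S. aureus 8325-4 was diluted in cation-adjusted Mueller-Hinton broth to 10^5–10^6 CFU/mL, with DMSO as vehicle control. Cultures were shaken at 37 °C and sampled at 0, 2, 4 and 6 h. Samples were plated on tryptic soy agar, centrifuged and resuspended when undiluted to avoid carry-over. Colonies were counted after 24 h at 37 °C.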

[26] = target: T3, E185A mutant SaFtsZ; test: FtsZ polymerization light-scattering; format: biochemical, S. aureus
[27] = target: EcFtsZ-bound BoGTPγS (GTP binding pocket) (Escherichia coli, UniProt P0A9A6); test: BoGTPγS fluorescence anisotropy competition assay, EcFtsZ; parameters: species or system E. coli; settings: 1 μM BoGTPγS, 5 μM FtsZ, competitor 0 to 40 μM
Chain of EcFtsZ-bound BoGTPγS (GTP binding pocket) (P0A9A6 whole entry): as above
Outline: (§1)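 Competition anisotropy assay: 1 μM BODIPY-GTPγS with 0 or 5 μM FtsZ, plus test compound or unlabeled GTP (0–40 μM), in 50 mM Tris·HCl pH 7.4, 50 mM KCl, 2 mM magnesium acetate. After 5 min at 25 °C, probe anisotropy was read (ex 488/em 510 nm, 4 nm bandwidths), compared with FtsZ-free probe. Triplicates averaged.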

[28] = target: T4, I228R mutant SaFtsZ; test: FtsZ polymerization light-scattering; format: biochemical, S. aureus
[29] = target: T2, SaFtsZ; test: Transmission electron microscopy of compound-induced FtsZ polymers, SaFtsZ; format: biochemical; settings: 20 μg/mL
[30] = target: SaFtsZ-bound BoGTPγS (GTP binding pocket) (Staphylococcus aureus, UniProt P0A031); test: BoGTPγS fluorescence anisotropy competition assay, SaFtsZ; settings: 1 μM BoGTPγS, 5 μM FtsZ, competitor 0 to 40 μM
Outline: as §1

[31] = 40 μg/mL compound or comparator drug
[32] = compound 0 to 40 μg/mL, 10 μM protein, 1 mM GTP, 25 °C

T1 sequence (P0A9A6 whole entry): as above

Compound: NC(=O)c1c(F)ccc(OCc2nc3cc(Cl)cnc3s2)c1F [PC190723]
- impact on EcFtsZ polymerization [1]: does not affect the polymerization

Compound: CN[C@H](CC(C)C)C(=O)N[C@H]1C(=O)N[C@@H](CC(N)=O)C(=O)N[C@H]2C(=O)N[C@H]3C(=O)N[C@H](C(=O)N[C@H](C(=O)O)c4cc(O)cc(O)c4-c4cc3ccc4O)[C@H](O)c3ccc(c(Cl)c3)Oc3cc2cc(c3O[C@@H]2O[C@H](CO)[C@@H](O)[C@H](O)[C@H]2O[C@H]2C[C@](C)(N)[C@H](O)[C@H](C)O2)Oc2ccc(cc2Cl)[C@H]1O.Cl [vancomycin]
- extent of stimulation of FtsZ polymerization (A340) [2, 31]: negligible impact
- MIC [3]: 0.5 µg/mL
- MBC/MIC [4]: 2
- MIC ([5]; Staphylococcus aureus, MSSA): 0.5 µg/mL

Compound: CC1(C)S[C@@H]2[C@H](NC(=O)[C@H](N)c3ccccc3)C(=O)N2[C@H]1C(=O)[O-].[Na+] [ampicillin, reference compound]
- extent of stimulation of FtsZ polymerization (A340) [6, 31]: negligible impact

Compound: CO[C@H]1/C=C/O[C@@]2(C)Oc3c(C)c(O)c4c(O)c(c(/C=N/N5CCN(C)CC5)c(O)c4c3C2=O)NC(=O)/C(C)=C\C=C\[C@H](C)[C@H](O)[C@@H](C)[C@@H](O)[C@@H](C)[C@H](OC(C)=O)[C@@H]1C [rifampicin, reference compound]
- agent-containing plates on which colonies were observed [7]: 100%
- rate of induced spontaneous mutants in S. aureus [8]: 10^−6 to 10^−8

Compound: CCC[C@@H]1C[C@@H](C(=O)N[C@@H]([C@H]2O[C@H](SC)[C@H](O)[C@@H](O)[C@H]2O)[C@H](C)Cl)N(C)C1.Cl [clindamycin, reference compound]
- extent of stimulation of FtsZ polymerization (A340) ([9]; SaFtsZ): negligible impact

Compound: COC(=O)Nc1nc2cc(C(=O)c3cccs3)ccc2[nH]1 [nocodazole]
- impact on tubulin polymerization (A340) ([10]; 10 μg/mL): expected inhibitory impact

Compound: CC(C)(C)c1ccc(-c2cc(CNC(=N)N)ncn2)cc1 [compound 15, 1-((6-(4-(tert-Butyl)phenyl)pyrimidin-4-yl)methyl)guanidine]
- binding to FtsZ (qualitative; Kd not quantifiable) [11]: weak nature of the binding interactions
- binding to FtsZ (qualitative; Kd not quantifiable) [12]: weak nature of the binding interactions
- binding to FtsZ (qualitative; Kd not quantifiable) [13]: weak nature of the binding interactions
- AcrAB efflux pump substrate (inferred from MIC N43 vs W4573) [14]: substrates of the AcrAB efflux pump

Compound: CC(C)(C)c1ccc(-c2ccnc(CNC(=N)N)c2)cc1 [compound 14, 1-((4-(4-(tert-Butyl)phenyl)pyridin-2-yl)methyl)guanidine]
- binding to FtsZ (qualitative; Kd not quantifiable) [11]: weak nature of the binding interactions
- binding to FtsZ (qualitative; Kd not quantifiable) [12]: weak nature of the binding interactions
- binding to FtsZ (qualitative; Kd not quantifiable) [13]: weak nature of the binding interactions
- AcrAB efflux pump substrate (inferred from MIC N43 vs W4573) [14]: substrates of the AcrAB efflux pump

Compound: CC(=O)O[C@H]1C(=O)[C@@]2(C)[C@H]([C@H](OC(=O)c3ccccc3)[C@]3(O)C[C@H](OC(=O)[C@H](O)[C@@H](NC(=O)c4ccccc4)c4ccccc4)C(C)=C1C3(C)C)[C@]1(OC(C)=O)CO[C@@H]1C[C@@H]2O [paclitaxel]
- impact on tubulin polymerization (A340) ([10]; 25 μg/mL): expected stimulatory impact

Compound: oxacillin
- MIC [15]: 64.0 µg/mL
- MIC [16]: >64.0 µg/mL
- MIC [17]: >64.0 µg/mL
- extent of stimulation of FtsZ polymerization (A340) ([9]; SaFtsZ): negligible impact
- MIC [18]: 8.0 µg/mL
- MIC ([5]; S. aureus 8325-4 (MSSA), CAMH broth, 37 °C, ≥90% growth inhibition): 0.063 µg/mL

Compound: CC(C)(C)c1ccc(-c2cccc(CNC(=N)N)c2)cc1 [compound 13, 1-((4′-(tert-Butyl)-[1,1′-biphenyl]-3-yl)methyl)guanidine]
- effect of G196A mutation on stimulation of SaFtsZ polymerization by compound [19]: negligible effect
- affinity for E185A mutant lower than for wild-type SaFtsZ [20]: approximately 10 fold
- change of MIC over repeated incubation cycles [21]: did not change to any significant degree
- impact on FtsZ polymerization dynamics (A340) [2, 32]: increases both the kinetics and extent
- effect on anisotropy of FtsZ-bound BoGTPγS [22]: does not significantly alter the anisotropy
- affinity for EfFtsZ lower than affinity for SaFtsZ and EcFtsZ ([11]; ratio of Kd values): approximately 6 fold
- impact on tubulin polymerization (A340) ([10]; 40 μg/mL): negligible impact
- agent-containing plates on which colonies were observed [7]: none
- affinity for I228R mutant lower than for wild-type SaFtsZ [23]: approximately 10 fold
- FtsZ polymer assembly and bundling by EM [24]: promoting only the assembly, and not the bundling, of EcFtsZ polymers
- reduction of bacterial number (CFUs) ([25]; within 2 h): three logs
- reduction of bacterial number (CFUs) ([25]; within 6 h): four logs
- rate of kill relative to vancomycin ([25]; both agents at 8 × MIC): approximately 100 times
- impact on SaFtsZ polymerization (A340) ([26]; 10 μg/mL): essentially no effect
- magnitude of stimulation of SaFtsZ polymerization (A340) ([26]; 20 μg/mL): markedly lower than that observed for wild-type SaFtsZ
- effect on anisotropy of FtsZ-bound BoGTPγS [27]: does not significantly alter the anisotropy
- impact on FtsZ polymerization dynamics (A340) ([9]; SaFtsZ, compound 0 to 40 μg/mL, 10 μM protein, 1 mM GTP, 25 °C): increases both the kinetics and extent
- impact on SaFtsZ polymerization (A340) ([9]; wild-type SaFtsZ, 10 μg/mL): stimulatory impact
- impact on FtsZ polymerization dynamics (A340) [6, 32]: increases both the kinetics and extent
- impact on SaFtsZ polymerization (A340) ([28]; 10 μg/mL): essentially no effect
- magnitude of stimulation of SaFtsZ polymerization (A340) ([28]; 20 μg/mL): markedly lower than that observed for wild-type SaFtsZ
- FtsZ polymer assembly and bundling by EM [29]: promotes both the assembly and bundling of SaFtsZ polymers
- effect on anisotropy of FtsZ-bound BoGTPγS [30]: does not significantly alter the anisotropy
- AcrAB efflux pump substrate (inferred from MIC N43 vs W4573) [14]: substrate for the AcrAB efflux transporter

Compound: Nc1nc2c(ncn2[C@@H]2O[C@H](COP(=O)(O)OP(=O)(O)OP(=O)(O)O)[C@@H](O)[C@H]2O)c(=O)[nH]1 [GTP, reference compound]
- effect on anisotropy of FtsZ-bound BoGTPγS [22]: marked, concentration-dependent decrease
- effect on anisotropy of FtsZ-bound BoGTPγS [27]: marked, concentration-dependent decrease
- effect on anisotropy of FtsZ-bound BoGTPγS [30]: marked, concentration-dependent decrease
